Arbovirus anti: arbovirus infection inhibition | arbovirus infection cell-based antiviral screen | inhibition, % at 10 µM | 200,000 compounds, 0.37% hits; in the data active = inhibition above about 30%
Calpain2 inh: calpain II (pig) inhibition. purified calpain II, fluorogenic peptide substrate, 30 min. inhibition, % at 16 µM. 220,000 compounds, 0.37% hits. AID 1236;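 active = inhibition above about 50%, limit read from the data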
PKD1 inh: inhibitors of human PKD1 kinase. Q15139. inhibition, % (no concentration beside the values). 200,000 compounds, 0.056% hits. PKD1 kinase fluorescence polarization assay. AID 797; in the data active = inhibition above about 50%
ROMK primary: modulates human ROMK potassium channel activity; P48048; Tet-inducible ROMK, thallium flux fluorescence; actives lie on both sides; B-score at 10 µM; 130,000 compounds, 2% hits; AID 1918;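 active = signal ratio slope over the read window, or its plate-corrected B-score, at least 3 SD from the plate mean, either direction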;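 also: B-score of the F/F0 ratio slope over 7 to 12 s after thallium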
Target sequence (P48048 whole entry, looked up): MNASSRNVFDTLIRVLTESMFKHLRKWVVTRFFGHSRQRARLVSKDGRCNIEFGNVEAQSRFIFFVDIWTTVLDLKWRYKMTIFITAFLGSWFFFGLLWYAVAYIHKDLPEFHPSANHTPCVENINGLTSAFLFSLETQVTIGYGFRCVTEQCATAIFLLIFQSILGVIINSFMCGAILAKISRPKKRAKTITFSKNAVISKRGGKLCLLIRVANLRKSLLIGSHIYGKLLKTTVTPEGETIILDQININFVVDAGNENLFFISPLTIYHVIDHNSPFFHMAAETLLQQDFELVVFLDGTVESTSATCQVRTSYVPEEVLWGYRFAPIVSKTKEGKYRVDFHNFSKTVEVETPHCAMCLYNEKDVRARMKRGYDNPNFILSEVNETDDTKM
Cl transport mod: modulators of human KCC2 chloride dependent transport; KCC2 cells, thallium flux FluoZin-2 fluorescence; B-score of Tl+ flux slope (higher = more flux/activation; lower = inhibition) at 10 µM; 190,000 compounds, 2.2% hits; AID 1456;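 active = thallium flux slope and its plate-corrected score both differing from the plate sample mean at a set confidence after two filtering rounds, in either direction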;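 also: slope of fluorescence scaled to starting intensity during 10 to 20 s after thallium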
MDM2 E3 inh: Mdm2 E3 ligase (human) inhibition | Q00987 | signal enhancement, % at 5 µM | 210,000 compounds, 0.11% hits | cell-based MDM2 ubiquitination luciferase reporter, 2 h; 0 = plate control, 100 = twice control, blank-subtracted | AID 1230;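 active = signal enhancement of 30% or more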;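 also: luminescence tracks abundance of the self-degrading MDM2-luciferase fusion protein; higher signal means inhibition of MDM2 E3 ligase activity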
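Material: stable MDM2–luciferase fusion reporter cells / Quantity: 2000 cells/well / Dosing: single 5 µM compound dose, 0.2% final DMSO / Buffer or medium: DMEM / Schedule: 4 h cell settling then 2 h compound exposure, 37 °C / Detection: luminescence with SteadyLite reagent, 15 min at room temperature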
KCC2 secondary: confirmation of human KCC2 transport modulators; shares compounds with Cl transport mod; normalised thallium flux (F/F0 slope) at 10 µM; AID 1713; HEK293-KCC2, thallium flux, FluoZin2 fluorescence; active compounds read high; 3,700 compounds, 15% hits;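 active = thallium flux slope above the same plate's solvent-only control mean plus 3 SD; inconclusive = the two replicate wells disagree; inactive = no significant difference from solvent-only control wells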
KCC2 bumet counter: thallium flux persisting under bumetanide in KCC2 cells, counter-screen secondary assay; normalized thallium flux at 10 µM; HEK293-KCC2 + bumetanide/ouabain, thallium flux FluoZin2; active compounds read high; 3,700 compounds, 49% hits; shares compounds with Cl transport mod;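 active = thallium entry rate above the same plate's blocked-transporter control wells by more than 3 SD; inconclusive = the two repeat wells disagree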;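 also: raw slope of fluorescence over initial fluorescence between 10 and 20 s after thallium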
KCC2 sec2: confirmation of human KCC2 transport modulators; shares compounds with Cl transport mod; HEK293-KCC2, thallium flux FluoZin2 fluorescence; actives lie on both sides; F/F0 rise rate, 10–20 s post-thallium; normalized thallium flux at 10 µM; 3,700 compounds, 23% hits; AID 1715;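 active = thallium flux slope more than 3 SD above or below the plate's solvent-only control mean, mostly below; inconclusive = the two repeat wells disagreed; inactive = no significant shift from solvent-only controls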
HEK293 Tl flux: counter-screen for KCC2 modulators: effect in parental HEK293 cells; shares compounds with Cl transport mod; thallium flux FluoZin2, ouabain; baseline-ratio fluorescence slope, 10–20 s after thallium; thallium flux rate (normalised fluorescence) at 10 µM; 3,700 compounds, 46% hits; AID 1716;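 active = thallium flux rate significantly above the same plate's solvent-only control wells, beyond their mean plus 3 SD; inconclusive = the two replicate wells gave conflicting results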
KCC2 ouabain: modulates human KCC2 on retest with ouabain. 3,700 compounds, 48% hits. raw Tl+ flux slope (below DMSO = inhibition, above = activation) at 10 µM. HEK293-KCC2, thallium flux FluoZin2 fluorescence; bidirectional: low = inhibitor, high = activator. shares compounds with Cl transport mod. AID 1717;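 active = thallium flux slope beyond 3 SD from same-plate DMSO control mean in most replicates, usually higher, sometimes lower; inconclusive = repeat tests gave conflicting results; inactive = no significant difference from controls in most replicates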;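 also: slope of initial-normalized fluorescence between seconds 10 and 20 after thallium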
HEK293 Tl flux2: parental HEK flux effect, counter-screen 2. HEK293 parental, thallium flux FluoZin-2 fluorescence slope. thallium flux slope at 10 µM. shares compounds with Cl transport mod. AID 1718. 3,700 compounds, 33% hits;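 active = thallium flux slope above the same plate's solvent-control mean plus 3 SD in both duplicate wells; inconclusive = duplicate wells that disagreed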;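 also: run without ouabain in cells lacking the KCC2 cotransporter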
Each line names hits and unclear results; the compound was inactive in the other large screens (follow-up assays come after a bar, where shown). The list is not random: actives were taken first. Their share in the collection is about 3.7%.

CCOC(=O)N1CCC(NC(=O)C(CC(C)C)NC(=O)C2CCCCC2)CC1 (stereo unspecified)	none
COc1ccc(OC)c(/C(O)=C/C(=O)C(=O)Nc2cc(C)ccc2OC)c1	Cl transport mod 4 | KCC2 secondary inactive | KCC2 bumet counter 0.022 | KCC2 sec2 inactive | HEK293 Tl flux 0.016 | KCC2 ouabain 0.027 | HEK293 Tl flux2 0.018
N#C/C(=C/c1ccc(N2CCCCCC2)o1)c1ccc(F)cc1	none (no result: ROMK primary, Cl transport mod) | KCC2 secondary inactive | KCC2 bumet counter inconclusive | KCC2 sec2 inactive | HEK293 Tl flux inconclusive | KCC2 ouabain 0.013 | HEK293 Tl flux2 inactive
NNC(=S)Nc1ccc(C(F)(F)F)cc1Cl	Cl transport mod 16 (no result: Arbovirus anti, PKD1 inh, ROMK primary) | KCC2 secondary inactive | KCC2 bumet counter 0.03 | KCC2 sec2 inactive | HEK293 Tl flux 0.02 | KCC2 ouabain inactive | HEK293 Tl flux2 0.014
CCNC(=O)Cc1c(OC)ccc2cc(Br)ccc12	none
CC(=O)c1cccc(NC(=O)Nc2ccc(C(=O)N3CCOCC3)cc2)c1	Cl transport mod -3.1 | KCC2 secondary inactive | KCC2 bumet counter inactive | KCC2 sec2 inactive | HEK293 Tl flux inactive | KCC2 ouabain inactive | HEK293 Tl flux2 inactive
CC(C)c1ccc(N(C(=O)c2cc3ccccc3oc2=O)C2C=CS(=O)(=O)C2)cc1 (stereo unspecified)	none (no result: ROMK primary)
O=C(NC(=S)Nc1ccccn1)c1ccccc1	Cl transport mod 9.13 (no result: Arbovirus anti, PKD1 inh) | KCC2 secondary inactive | KCC2 bumet counter 0.0173 | KCC2 sec2 inactive | HEK293 Tl flux inconclusive | KCC2 ouabain 0.0271 | HEK293 Tl flux2 inactive
Cc1ccc(-c2noc(CN(C(=O)CCCN3C(=O)c4ccccc4C3=O)C(C)C)n2)cc1	none (no result: Arbovirus anti, Calpain2 inh, MDM2 E3 inh)
CCOC(=O)c1nn(-c2cccc(OC)c2)c2nc(Nc3ccccc3)cc(=O)n12	none (no result: Cl transport mod)
O=C(N/N=C/c1cc([N+](=O)[O-])cc(Br)c1O)C12CC3CCC(CC(C3)C1)C2	Cl transport mod 8.34 (no result: Arbovirus anti, PKD1 inh, ROMK primary) | KCC2 secondary inactive | KCC2 bumet counter 0.0174 | KCC2 sec2 inactive | HEK293 Tl flux 0.0123 | KCC2 ouabain inconclusive | HEK293 Tl flux2 inconclusive
COCCNC(=S)N1CCC(Cc2ccccc2)CC1	Cl transport mod -4.25 | KCC2 secondary inactive | KCC2 bumet counter inactive | KCC2 sec2 inactive | HEK293 Tl flux inactive | KCC2 ouabain 0.0152 | HEK293 Tl flux2 inactive
N#Cc1nc(Cc2cccc3ccccc23)oc1NCc1ccco1	none (no result: Cl transport mod) | KCC2 secondary inconclusive | KCC2 bumet counter inactive | KCC2 sec2 inconclusive | HEK293 Tl flux inconclusive | KCC2 ouabain 0.0144 | HEK293 Tl flux2 inactive
CCOC(=O)COc1cc(-n2c(=S)[nH]c3ccccc3c2=O)c(Cl)cc1Cl	Cl transport mod 4.3 | KCC2 secondary inactive | KCC2 bumet counter 0.022 | KCC2 sec2 inactive | HEK293 Tl flux 0.013 | KCC2 ouabain inconclusive | HEK293 Tl flux2 0.016
CC(C)[C@H](NS(=O)(=O)c1cccc(C(F)(F)F)c1)C(=O)OCC(N)=O	none
CCc1ccc(C(=O)NC(C(=O)NCC2CCCO2)C(C)C)cc1 (stereo unspecified)	none
C/C(=N\NC(=O)c1cccc([N+](=O)[O-])c1)c1ccco1	Cl transport mod 12 (no result: Arbovirus anti, PKD1 inh, ROMK primary) | KCC2 secondary inactive | KCC2 bumet counter 0.025 | KCC2 sec2 inactive | HEK293 Tl flux 0.019 | KCC2 ouabain 0.029 | HEK293 Tl flux2 0.026
